For 34 compounds, IC50 and MIC results are on record in ChEMBL document CHEMBL1144559, “4-Pyridone derivatives as new inhibitors of bacterial enoyl-ACP reductase FabI” (Bioorg Med Chem, 2007).

Assay [1] in a line: Inhibition of Escherichia coli DH5-alpha His tagged Fab1. Also on record: species or system DH5alpha. Put shortly:
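His-tagged E. coli FabI was expressed in E. coli TOP10 (0.2% arabinose induction), purified on Ni–NTA and eluted with 250 mM imidazole. NADH consumption was read at 340 nm for 10 min at room temperature. IC50 is the concentration giving 50% reduction of absorption.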

The next assay concerns Staphylococcus aureus. In words: Antimicrobial activity against Staphylococcus aureus ATCC 29213. Format: functional. The method, boiled down:
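Agar dilution on Mueller–Hinton agar with 5% horse blood, twofold serial compound dilutions. About 10^4 CFU per spot inoculated. Plates incubated at 35 °C for 20 h. MIC taken as the lowest concentration preventing visible growth.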

Each structure is given as a SMILES string. pIC50: −log10 of the molar value. Converted amounts (≈) assume the structure as drawn. Bounds are passed on as bounds.

`Cc1c(Cc2c(Cl)cccc2Cl)c(=O)ccn1Cc1ccccc1`: the negative-log IC50 (pIC50) (commonly the negative decadic logarithm of the IC50, by convention in mol/L) in assay [1] is 6.52. Further, the MIC (commonly the least concentration at which growth counts as inhibited) against Staphylococcus aureus came to 0.5 µg/mL (≈ 1.4 µM).
As to `CCCCc1c(Cc2c(Cl)cccc2Cl)c(=O)ccn1Cc1ccccc1`, in assay [1], the negative logarithm of the IC50 (pIC50) was 5.35. In the assay on Staphylococcus aureus, the minimum inhibitory concentration (MIC) was determined as 32 µg/mL (≈ 79.9 µM).
In the same order, the values of `COC(=O)c1ccc(Cn2ccc(=O)c(Cc3c(Cl)cccc3Cl)c2C)cc1` are 6.52 and > 128 µg/mL.
Take `Cc1c(Cc2c(Cl)cccc2Cl)c(=O)ccn1Cc1ccc(C(=O)O)cc1`: the pIC50 in assay [1] is 4.66. Further, the MIC with Staphylococcus aureus is > 128 µg/mL.
In the same order, the values of `Cc1c(Cc2ccccc2)c(=O)ccn1Cc1ccccc1` are 4.70 and 64 µg/mL (≈ 221 µM).
In the same order, the values of `Cc1c(Cc2ccccc2Cl)c(=O)ccn1Cc1ccccc1` are 5.38 and 64 µg/mL (≈ 198 µM).
Consider `Cc1c(Cc2ccc(Cl)cc2Cl)c(=O)ccn1Cc1ccccc1`, for which the pIC50 in assay [1] was 5.70. For the same compound, the MIC against Staphylococcus aureus came out at 32 µg/mL (≈ 89.3 µM).
In the same order, the values of `Cc1c(Cc2c(F)cccc2F)c(=O)ccn1Cc1ccccc1` are 5.57 and 4 µg/mL (≈ 12.3 µM).
For `C=Cc1c(C)n(Cc2ccccc2)ccc1=O`, the negative-log IC50 (pIC50) in assay [1] was < 4.00.
For the compound `Cc1c(CCc2ccccn2)c(=O)ccn1Cc1ccccc1`, in assay [1], the pIC50 is < 4.00.
On to `Cc1c(CC2CCCCC2)c(=O)ccn1Cc1ccccc1`, for which the negative logarithm of the IC50 (pIC50) in assay [1] was 6.40. For the same compound, the minimal inhibitory concentration (MIC) against Staphylococcus aureus turned out to be 32 µg/mL (≈ 108 µM).
In the same order, the values of `Cc1c(Cc2c(Cl)cccc2Cl)c(=O)ccn1CCCCCO` are 5.74 and 8 µg/mL (≈ 22.6 µM).
In assay [1], `Cc1c(Cc2c(Cl)cccc2Cl)c(=O)ccn1CCCCC(=O)O` gave a negative-log IC50 (pIC50) of 3.96.
Regarding `Cc1c(Cc2c(Cl)cccc2Cl)c(=O)ccn1Cc1c(Cl)cccc1Cl`, the pIC50 in assay [1] was 5.08. In the assay with Staphylococcus aureus, this compound showed a minimum inhibitory concentration (MIC) of 32 µg/mL (≈ 74.9 µM).
In turn, `Cc1c(Cc2c(Cl)cccc2Cl)c(=O)ccn1Cc1ccc(N)cc1` had a negative logarithm of the IC50 (pIC50) in assay [1] of 6.54. For the same compound, in the assay with Staphylococcus aureus, the minimal inhibitory concentration (MIC) came to 1 µg/mL (≈ 2.68 µM).
`Cc1c(Cc2c(Cl)cccc2Cl)c(=O)ccn1Cc1ccco1` showed a negative logarithm of the IC50 (pIC50) in assay [1] of 6.33. This compound gave an MIC against Staphylococcus aureus of 2 µg/mL (≈ 5.74 µM).
In the same order, the values of `Cc1cccc(C)c1Cc1c(C)n(Cc2ccccc2)ccc1=O` are 5.37 and 16 µg/mL (≈ 50.4 µM).
In the case of `CCCCc1cc(=O)c(Cc2c(Cl)cccc2Cl)c(C)[nH]1`, the negative-log IC50 (pIC50) in assay [1] was 6.42. Further, the MIC in the assay on Staphylococcus aureus came to 8 µg/mL (≈ 24.7 µM).
In assay [1], `CCCCn1ccc(=O)c(Cc2c(Cl)cccc2Cl)c1C` gave a negative logarithm of the IC50 (pIC50) of 6.51. Besides, the MIC in the assay with Staphylococcus aureus turned out to be 2 µg/mL (≈ 6.17 µM).
In the same order, the values of `CCCCCCCCCCn1ccc(=O)c(Cc2c(Cl)cccc2Cl)c1C` are 6.66 and 32 µg/mL (≈ 78.4 µM).
In the same order, the values of `Cc1[nH]c(CC2CCCCC2)cc(=O)c1Cc1c(Cl)cccc1Cl` are 6.54 and 2 µg/mL (≈ 5.49 µM).
Regarding `Cc1c(/C=C/c2ccccn2)c(=O)ccn1Cc1ccccc1`, the pIC50 in assay [1] is < 4.00.
The compound `Cc1c(Cc2c(F)cccc2Cl)c(=O)ccn1Cc1ccccc1` had a pIC50 in assay [1] of 6.41. The compound also came in with a minimal inhibitory concentration (MIC) against Staphylococcus aureus of 2 µg/mL (≈ 5.85 µM).
In the same order, the values of `Cc1[nH]ccc(=O)c1Cc1c(Cl)cccc1Cl` are 3.92 and > 64 µg/mL.
In the same order, the values of `Cc1c(Cc2c(Cl)cc(Cl)cc2Cl)c(=O)ccn1Cc1ccccc1` are 5.82 and 8 µg/mL (≈ 20.4 µM).
`Cc1c(Cc2c(Cl)cccc2Cl)c(=O)ccn1C`: in assay [1], the negative logarithm of the IC50 (pIC50) was 4.96. Moreover, in the assay with Staphylococcus aureus, the MIC is > 128 µg/mL.
In the same order, the values of `Cc1c(Cc2c(Cl)cccc2Cl)c(=O)ccn1Cc1ccc(C(N)=O)cc1` are 5.60 and 32 µg/mL (≈ 79.7 µM).
In turn, `CCc1c(Cc2c(Cl)cccc2Cl)c(=O)ccn1Cc1ccccc1` had a pIC50 in assay [1] of 6.11. In the assay with Staphylococcus aureus, this compound gave a minimum inhibitory concentration (MIC) of 8 µg/mL (≈ 21.5 µM).
In the same order, the values of `Cc1c(Cc2c(Cl)cccc2Cl)c(=O)ccn1CC(C)(C)SCc1cccc(C(F)(F)F)c1` are 5.72 and 64 µg/mL (≈ 124 µM).
In the same order, the values of `CCCCc1c(C)n(Cc2ccccc2)ccc1=O` are 4.21 and > 128 µg/mL.
In the same order, the values of `Cc1c(Cc2c(Cl)cccc2Cl)c(=O)ccn1CC1CCCCC1` are 6.66 and 0.25 µg/mL (≈ 0.686 µM).
In turn, `Cc1c(-c2ccccc2)c(=O)ccn1Cc1ccccc1` showed a negative logarithm of the IC50 (pIC50) in assay [1] of 5.54.
In the case of `Cc1c(Cc2c(Cl)cccc2Cl)c(=O)ccn1Cc1ccc([N+](=O)[O-])cc1`, the pIC50 in assay [1] was 5.74. Also, the lowest concentration to inhibit growth in the assay with Staphylococcus aureus (MIC) was 16 µg/mL (≈ 39.7 µM).
Consider `Oc1cc(Cl)ccc1Oc1ccc(Cl)cc1Cl` [TRICLOSAN], for which, in assay [1], the pIC50 is 6.29. The MIC in the assay on Staphylococcus aureus was 0.125 µg/mL (≈ 0.432 µM).
